{
  "source": "ChEMBL document CHEMBL1649102",
  "about": "“Stereochemical survey of digitoxin monosaccharides: new anticancer analogues with enhanced apoptotic activity and growth inhibitory effect on human non-small cell lung cancer cell” (ACS Med Chem Lett, 2011)",
  "key": {"[1]": {"assay": "Growth inhibition of human NCI60 cells", "format": "functional", "method_in_brief": "(§1)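 NCI-60 cell lines grown in RPMI 1640 with 5% FBS and 2 mM L-glutamine, plated at 5,000–40,000 cells/well and preincubated 24 h. Time-zero plates were TCA-fixed. Drug was given at five concentrations (10-fold or ½-log dilutions from DMSO stock) for 48 h at 37°C. Cells were TCA-fixed, stained with SRB, and read at 515 nm. GI50 is where [(Ti−Tz)/(C−Tz)]×100 = 50.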"}, "HCT-116": {"tested_on": "HCT-116", "assay": "Growth inhibition of human HCT116 cells", "format": "functional", "method_in_brief": "as §1"}, "MOLT-4": {"tested_on": "MOLT-4", "assay": "Growth inhibition of human MOLT4 cells", "format": "functional", "method_in_brief": "as §1"}, "CAKI-1": {"tested_on": "CAKI-1", "assay": "Growth inhibition of human Caki1 cells", "format": "functional", "method_in_brief": "as §1"}, "A498": {"tested_on": "A498", "assay": "Growth inhibition of human A498 cells", "format": "functional", "method_in_brief": "as §1"}, "DU-145": {"tested_on": "DU-145", "assay": "Growth inhibition of human DU145 cells", "format": "functional", "method_in_brief": "as §1"}, "NCI-H460 [2]": {"tested_on": "NCI-H460", "assay": "Induction of apoptosis human NCI-H460 cells assessed as cellular degradation at 50 nM after 12 hrs by Hoechst-33342 staining", "format": "functional", "method_in_brief": "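NCI-H460 seeded 50,000 cells/well for 12 h, then exposed 12 h in serum-free medium (DMSO <0.1%). Stained 30 min at 37°C with 10 µg/ml Hoechst 33342 plus 20 µg/ml propidium iodide. Condensed or fragmented nuclei scored by fluorescence microscopy; apoptotic index = apoptotic/total nuclei ×100. 2 replicate wells, ≥3 runs (N = 6).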"}, "UO-31": {"tested_on": "UO-31", "assay": "Growth inhibition of human UO31 cells", "format": "functional", "method_in_brief": "(§2)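 NCI-60 panel SRB assay. Cells in RPMI 1640 with 5% FBS and 2 mM L-glutamine, plated at 5,000-40,000 cells/well and grown 24 h before dosing; time-zero plates TCA-fixed. Five concentrations (10-fold or ½ log dilutions, from DMSO stock) applied for 48 h at 37°C. TCA fixation (16% final for suspension cells), SRB stain, absorbance 515 nm; GI50 from net protein increase versus control.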"}, "NCI-H460 [3]": {"tested_on": "NCI-H460", "assay": "Cytotoxicity against human NCI-H460 cells assessed as cell death at 50 nM after 12 hrs by Hoechst-33342 staining and propidium iodide staining", "format": "functional, cell-based", "settings": "NCI-H460, 12 h", "method_in_brief": "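NCI-H460 cells were seeded at 50,000 cells/well for 12 h, then exposed 12 h in serum-free medium (DMSO <0.1%). Cells were stained with Hoechst 33342 (10 µg/ml) and propidium iodide (20 µg/ml) for 30 min at 37°C. Condensed or fragmented nuclei were scored by fluorescence microscopy, and apoptotic index = apoptotic/total nuclei ×100. Duplicate wells, ≥3 runs (N = 6).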"}, "TK-10": {"tested_on": "TK-10", "assay": "Growth inhibition of human TK10 cells", "format": "functional", "method_in_brief": "as §2"}, "SN12C": {"tested_on": "SN12C", "assay": "Growth inhibition of human SN12C cells", "format": "functional", "method_in_brief": "as §2"}, "RXF 393": {"tested_on": "RXF 393", "assay": "Growth inhibition of human RXF393 cells", "format": "functional", "method_in_brief": "as §1"}, "ACHN": {"tested_on": "ACHN", "assay": "Growth inhibition of human ACHN cells", "format": "functional", "method_in_brief": "as §1"}, "786-0": {"tested_on": "786-0", "assay": "Growth inhibition of human 786-0 cells", "format": "functional", "method_in_brief": "as §1"}, "OVCAR-8": {"tested_on": "OVCAR-8", "assay": "Growth inhibition of human OVCAR8 cells", "format": "functional", "method_in_brief": "as §1"}, "A549": {"tested_on": "A549", "assay": "Growth inhibition of human A549 cells", "format": "functional", "method_in_brief": "as §1"}, "NCI-H460 [4]": {"tested_on": "NCI-H460", "assay": "Growth inhibition of human NCI-H460 cells after 48 hrs by MTT assay", "format": "functional", "settings": "NCI-H460, 48 h", "method_in_brief": "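NCI-H460 cells in RPMI 1640 with 10% FBS were seeded at 10,000 cells/well for 12 h. Drug was diluted 1000× from DMSO into 1% FBS medium (DMSO <0.1%). Time-course runs used 50 nM; dose–response runs used 48 h exposure. Viability was read by MTT (4 h), with formazan dissolved in DMSO for 45 min and read at 562 nm. Triplicate wells, ≥3 runs (N = 9), two-way ANOVA.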"}, "NCI-H460 [5]": {"tested_on": "NCI-H460", "assay": "Growth inhibition of human NCI-H460 cells", "format": "functional", "method_in_brief": "as §1"}, "OVCAR-3": {"tested_on": "OVCAR-3", "assay": "Growth inhibition of human OVCAR3 cells", "format": "functional", "method_in_brief": "as §1"}},
  "note": "Activity calls are given as the source filed them. The rule behind the calls is not given here.",
  "data": [
    {"smiles": "C[C@@H]1O[C@@H](O[C@H]2CC[C@@]3(C)[C@H](CC[C@@H]4[C@@H]3CC[C@]3(C)[C@@H](C5=CC(=O)OC5)CC[C@]43O)C2)C=C[C@H]1O", "values": [
      {"measurement": "GI50", "setting": "[1]", "value": 0.001, "unit": "µM"}
    ]},
    {"smiles": "C[C@@H]1O[C@H](O[C@H]2CC[C@@]3(C)[C@H](CC[C@@H]4[C@@H]3CC[C@]3(C)[C@@H](C5=CC(=O)OC5)CC[C@]43O)C2)C[C@H](O)[C@H]1O", "values": [
      {"measurement": "GI50", "setting": "[1]", "value": 0.001, "unit": "µM"}
    ]},
    {"smiles": "C[C@@H]1O[C@@H](O[C@H]2CC[C@@]3(C)[C@H](CC[C@@H]4[C@@H]3CC[C@]3(C)[C@@H](C5=CC(=O)OC5)CC[C@]43O)C2)CC[C@H]1O", "note": "[RAMNODIGIN]", "values": [
      {"measurement": "growth inhibition (GI)", "setting": "HCT-116", "value": "Active"},
      {"measurement": "growth inhibition (GI)", "setting": "MOLT-4", "value": "Active"},
      {"measurement": "GI50", "setting": "[1]", "value": 0.012, "unit": "µM"},
      {"measurement": "growth inhibition (GI)", "setting": "CAKI-1", "value": "Active"},
      {"measurement": "growth inhibition (GI)", "setting": "A498", "value": "Active"},
      {"measurement": "growth inhibition (GI)", "setting": "DU-145", "value": "Active"},
      {"measurement": "Activity", "setting": "NCI-H460 [2]", "value": 33, "unit": "%"},
      {"measurement": "growth inhibition (GI)", "setting": "UO-31", "value": "Active"},
      {"measurement": "IC50", "setting": "NCI-H460 [3]", "value": 0.0557, "unit": "µM"},
      {"measurement": "growth inhibition (GI)", "setting": "TK-10", "value": "Active"},
      {"measurement": "growth inhibition (GI)", "setting": "SN12C", "value": "Active"},
      {"measurement": "growth inhibition (GI)", "setting": "RXF 393", "value": "Active"},
      {"measurement": "growth inhibition (GI)", "setting": "ACHN", "value": "Active"},
      {"measurement": "growth inhibition (GI)", "setting": "786-0", "value": "Active"},
      {"measurement": "growth inhibition (GI)", "setting": "OVCAR-8", "value": "Active"},
      {"measurement": "growth inhibition (GI)", "setting": "A549", "value": "Active"},
      {"measurement": "GI50", "setting": "NCI-H460 [4]", "value": 0.0022, "unit": "µM"},
      {"measurement": "growth inhibition (GI)", "setting": "NCI-H460 [5]", "value": "Active"},
      {"measurement": "growth inhibition (GI)", "setting": "OVCAR-3", "value": "Active"}
    ]},
    {"smiles": "C[C@H]1O[C@H](O[C@H]2CC[C@@]3(C)[C@H](CC[C@@H]4[C@@H]3CC[C@]3(C)[C@@H](C5=CC(=O)OC5)CC[C@]43O)C2)C=C[C@@H]1O", "values": [
      {"measurement": "GI50", "setting": "[1]", "value": 0.001, "unit": "µM"}
    ]},
    {"smiles": "C[C@H]1O[C@@H](O[C@H]2CC[C@@]3(C)[C@H](CC[C@@H]4[C@@H]3CC[C@]3(C)[C@@H](C5=CC(=O)OC5)CC[C@]43O)C2)C[C@H](O)[C@@H]1O", "values": [
      {"measurement": "growth inhibition (GI)", "setting": "HCT-116", "value": "Active"},
      {"measurement": "growth inhibition (GI)", "setting": "MOLT-4", "value": "Active"},
      {"measurement": "GI50", "setting": "[1]", "value": 0.025, "unit": "µM"},
      {"measurement": "growth inhibition (GI)", "setting": "CAKI-1", "value": "Active"},
      {"measurement": "growth inhibition (GI)", "setting": "A498", "value": "Active"},
      {"measurement": "growth inhibition (GI)", "setting": "DU-145", "value": "Active"},
      {"measurement": "Activity", "setting": "NCI-H460 [2]", "value": 28.8, "unit": "%"},
      {"measurement": "growth inhibition (GI)", "setting": "UO-31", "value": "Active"},
      {"measurement": "IC50", "setting": "NCI-H460 [3]", "value": 0.0748, "unit": "µM"},
      {"measurement": "growth inhibition (GI)", "setting": "TK-10", "value": "Active"},
      {"measurement": "growth inhibition (GI)", "setting": "SN12C", "value": "Active"},
      {"measurement": "growth inhibition (GI)", "setting": "RXF 393", "value": "Active"},
      {"measurement": "growth inhibition (GI)", "setting": "ACHN", "value": "Active"},
      {"measurement": "growth inhibition (GI)", "setting": "786-0", "value": "Active"},
      {"measurement": "growth inhibition (GI)", "setting": "OVCAR-8", "value": "Active"},
      {"measurement": "growth inhibition (GI)", "setting": "A549", "value": "Active"},
      {"measurement": "GI50", "setting": "NCI-H460 [4]", "value": 0.0038, "unit": "µM"},
      {"measurement": "growth inhibition (GI)", "setting": "NCI-H460 [5]", "value": "Active"},
      {"measurement": "growth inhibition (GI)", "setting": "OVCAR-3", "value": "Active"}
    ]},
    {"smiles": "C[C@H]1O[C@H](O[C@H]2CC[C@@]3(C)[C@H](CC[C@@H]4[C@@H]3CC[C@]3(C)[C@@H](C5=CC(=O)OC5)CC[C@]43O)C2)CC[C@@H]1O", "values": [
      {"measurement": "GI50", "setting": "[1]", "value": 0.113, "unit": "µM"}
    ]},
    {"smiles": "C[C@H]1O[C@@H](O[C@H]2[C@@H](O)C[C@H](O[C@H]3[C@@H](O)C[C@H](O[C@H]4CC[C@@]5(C)[C@H](CC[C@@H]6[C@@H]5CC[C@]5(C)[C@@H](C7=CC(=O)OC7)CC[C@]65O)C4)O[C@@H]3C)O[C@@H]2C)C[C@H](O)[C@@H]1O", "note": "[DIGITOXIN]", "values": [
      {"measurement": "IC50", "setting": "NCI-H460 [3]", "value": 0.357, "unit": "µM"},
      {"measurement": "GI50", "setting": "NCI-H460 [4]", "value": 0.0107, "unit": "µM"}
    ]},
    {"smiles": "C[C@@H]1O[C@H](O[C@H]2CC[C@@]3(C)[C@H](CC[C@@H]4[C@@H]3CC[C@]3(C)[C@@H](C5=CC(=O)OC5)CC[C@]43O)C2)C[C@@H](O)[C@H]1O", "values": [
      {"measurement": "GI50", "setting": "[1]", "value": "> 0.05", "unit": "µM"}
    ]},
    {"smiles": "C[C@H]1O[C@@H](O[C@H]2[C@@H](O)C[C@H](O[C@H]3CC[C@@]4(C)[C@H](CC[C@@H]5[C@@H]4CC[C@]4(C)[C@@H](C6=CC(=O)OC6)CC[C@]54O)C3)O[C@@H]2C)C[C@H](O)[C@@H]1O", "values": [
      {"measurement": "GI50", "setting": "[1]", "value": 0.05, "unit": "µM"}
    ]}
  ]
}
